According to PubChem BioAssay:
Inconclusive results are not listed.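 The calls were made as follows, unless noted: active = cell viability at or below a set limit in both duplicate runs, the limit being the all-compound median minus 4 SD (cut at about 23% in these data, passing the limit was not always enough); inconclusive = no clear call, values can overlap the other calls; inactive = the rest.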

Assays:
[1] = S. cerevisiae growth inhibition in permissive medium (OD615), pilot counter-assay for S. cerevisiae lifespan shortening project, permissive growth control (AID 705;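 active = growth inhibition above 25% in both replicates, a cutoff set 3 SD above the mean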); conditions: OD615, 24 h, at 10 µM, hits give high values
In short: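 Test system: Saccharomyces cerevisiae strain carrying genetically modified DeaD replicative-lifespan system; buffer or medium: SC raffinose/galactose permissive medium; dosing: one dose 10 µM, DMSO 0.25% final; times: 24 h exposure, 30 °C; measured by: OD at 615 nm; read-out basis: growth inhibition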

[2] = S. cerevisiae growth inhibition in restrictive medium, OD615, pilot screen, restrictive growth control, yeast lifespan reduction project (AID 706;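 active = growth inhibition above a set limit, 3 SD over mean compound inhibition, in both replicates, cut at about 43% in these data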;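 also: modified DeaD lifespan yeast strain shifted to restrictive glucose medium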); conditions: OD615, 48 h, at 10 µM, hits give high values
In short: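 material = engineered S. cerevisiae DeaD strain | buffer or medium = glucose-based CSMM-D restrictive medium | dosing = one concentration, 10 µM final, 0.25% DMSO | schedule = 4 h pre-growth plus 48 h compound exposure, 30 °C | detection = OD615 absorbance reading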

[3] = doxorubicin toxicity protection in MRP-1 cells – H69AR cells, CellTiter-Glo, duplicate, MRP-1 activator project, pilot screen (AID 807;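 active = viability increase at or above a cutoff of the median across tested compounds plus 3 SD, cut at about 8.5% in these data, passing the limit was not always enough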;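 also: compound pretreatment 18-22 h then 72 h combined with doxorubicin; 0% = doxorubicin alone and 100% = vehicle without doxorubicin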); conditions: H69AR viability with doxorubicin, CellTiter-Glo luminescence; at 10 µM; hits give high values
[4] = viability of HCT116 without oncogenic beta-catenin – human colon tumor cells, pilot screen (AID 823); conditions: HCT116 beta-catenin knockout viability, CellTiter-Glo, 60 h; at 10 µM; hits give low values;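 also: 0% = wells killed by 20 µM Hyamine and 100% = untreated DMSO cell wells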
[5] = viability of PTEN-null HCT116 cells – cell-based, HCT116 clonal line, CellTiter-Glo, pilot screen (AID 824;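 active = viability at or below 27.92% in each of two runs, the all-compound median minus 4 SD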;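 also: 0% = 20 µM Hyamine control and 100% = vehicle cell control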); conditions: HCT116 PTEN-deleted viability, 60 h, at 10 µM, hits give low values
[6] = RAM pathway blockade in budding yeast – dse1pr::URA3 reporter, 5-FOA selection, pilot screen (AID 869;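 active = inhibition over a set limit, the all-compound mean plus 3 SD, in both replicate runs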;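 also: 0% = DMSO wells with no growth and 100% = 10 µM 1-NA-PP1 with full growth; RAM network block rescues cells from 5-FOA so hits raise OD615 growth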); conditions: S. cerevisiae dse1pr::URA3 5-FOA growth, OD615, 2 d; at 10 µM; hits give high values; strain carries analog-sensitive mutant Cbk1 kinase
[7] = RAM signaling pathway blockade in yeast – S. cerevisiae, Pdr1DBD-CYC8 efflux-inhibited sensitized strain, primary screen (AID 1298;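 active = RAM network inhibition above 8.4% in each of two replicates, 3 SD over the compound average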;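 also: 0% = DMSO untreated cells without growth and 100% = 10 µM 1-NA-PP1 full growth; higher means more yeast growth rescued from 5-FOA killing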); conditions: S. cerevisiae cbk1-as DSE1-URA3 strain, 5-FOA growth OD615, 2 d; at 50 µM; hits give high values

COC(=O)CCc1n[nH]c(=O)[nH]c1=O
inactive: growth inhibition [1] 3.66% | growth inhibition [2] 9.25% | viability increase [3] 0.89% | viability [4] 106% | viability [5] 102% | inhibition [6] 0.54% | RAM network inhibition [7] -0.87%

COc1ccc(C2SCC(C(=O)O)N2C(C)=O)cc1OC (stereo unspecified)
inactive: growth inhibition [1] 0.095% | growth inhibition [2] 1.78% | viability increase [3] 0.1% | viability [4] 96.5% | viability [5] 102% | inhibition [6] 1.33% | RAM network inhibition [7] 7.78%

CCC(C)NC(=O)C(Cc1ccccc1)n1cccc1 (stereo unspecified)
inactive: growth inhibition [1] -9.66% | growth inhibition [2] -6.93% | viability increase [3] 0.42% | viability [4] 101% | viability [5] 88.4% | inhibition [6] -0.195% | RAM network inhibition [7] 3%

Cc1ccc(NC(=O)C2CCCN(S(=O)(=O)c3ccc4c(c3)oc(=O)n4C)C2)nc1 (stereo unspecified)
inactive: growth inhibition [1] -7.92% | growth inhibition [2] -2.67% | viability increase [3] -0.05% | viability [4] 101% | viability [5] 101% | inhibition [6] 1.09% | RAM network inhibition [7] -2.07%

N#CC1=C(N)C(C#N)(C#N)C2(C(=O)Nc3ccccc32)C2CCCC=C12 (stereo unspecified)
inactive: growth inhibition [1] 5.05% | growth inhibition [2] -12.2% | viability increase [3] -4.96% | viability [4] 91.5% | viability [5] 82.6% | inhibition [6] 0.71% | RAM network inhibition [7] 0.83%

CCCn1c(CCC(=O)O)ccc1-c1cccs1
inactive: growth inhibition [1] 5.45% | growth inhibition [2] 7.04% | viability increase [3] -2.75% | viability [4] 93.4% | viability [5] 102% | inhibition [6] 0.78% | RAM network inhibition [7] -0.03%

CN1CCN(C(=O)C2CCC(CNS(=O)(=O)c3cccc4cccnc34)CC2)CC1 (stereo unspecified)
inactive: growth inhibition [1] 4.4% | growth inhibition [2] 2.39% | viability increase [3] -0.86% | viability [4] 99% | viability [5] 100% | inhibition [6] 1.58% | RAM network inhibition [7] 0.46%

CCCCn1c(CCNC(=O)CCC)nc2ccccc21
inactive: growth inhibition [1] -9.84% | growth inhibition [2] 4.55% | viability increase [3] -0.74% | viability [4] 99.1% | viability [5] 108% | inhibition [6] 2.43% | RAM network inhibition [7] -0.53%

CCOCCCNC(=O)Cn1nc(-c2ccccc2)ccc1=O
inactive: growth inhibition [1] -19.8% | growth inhibition [2] -7.81% | viability increase [3] 1.86% | viability [4] 105% | viability [5] 91.7% | inhibition [6] 0.165% | RAM network inhibition [7] -0.58%

c1ccc(N2CCN(c3ncnc4c3oc3ccccc34)CC2)cc1
inactive: growth inhibition [1] -16.2% | growth inhibition [2] 9.12% | viability increase [3] -0.47% | viability [4] 96% | viability [5] 100% | inhibition [6] -0.03% | RAM network inhibition [7] 8.18%

Cc1ccc(Cl)cc1NC(=O)COC(=O)C1CCCC1
inactive: growth inhibition [1] -22% | growth inhibition [2] -14.1% | viability increase [3] -0.05% | viability [4] 99.1% | viability [5] 94.4% | inhibition [6] 1.32% | RAM network inhibition [7] 1.69%

O=C(O)CCC(=O)c1ccc2c(c1)OCCO2
inactive: growth inhibition [1] -6.04% | growth inhibition [2] 8.29% | viability increase [3] -1.32% | viability [4] 101% | viability [5] 103% | inhibition [6] 1.79% | RAM network inhibition [7] -1.36%

COC(=O)Cn1c(=NC(=O)C2CC2)sc2c(C)cc(C)cc21
inactive: growth inhibition [1] -12.3% | growth inhibition [2] -19% | viability increase [3] -2.07% | viability [4] 92.9% | viability [5] 91.4% | inhibition [6] 0.27% | RAM network inhibition [7] 4.34%

O=C(NCc1ccco1)c1nnc(Cc2ccc(F)cc2)o1
inactive: growth inhibition [1] -18.4% | growth inhibition [2] -12.9% | viability increase [3] -0.65% | viability [4] 105% | viability [5] 89.5% | inhibition [6] 1.21% | RAM network inhibition [7] 4.79%

COc1ccc(OC)c(C2CC(=O)N3CN(c4ccccc4F)CSC3=C2C#N)c1 (stereo unspecified)
inactive: growth inhibition [1] 8.3% | growth inhibition [2] 14.5% | viability increase [3] -1.77% | viability [4] 98.3% | viability [5] 101% | inhibition [6] 1.03% | RAM network inhibition [7] 8.39%

O=C(c1ccc(CS(=O)(=O)c2ccccc2)o1)N1CCN(c2ncccn2)CC1
inactive: growth inhibition [1] 2.63% | growth inhibition [2] -5.3% | viability increase [3] -4.07% | viability [4] 104% | viability [5] 102% | inhibition [6] 0.185% | RAM network inhibition [7] 2.87%

O=C(c1cc2c(ccc3ccccc32)oc1=O)N1CCN(CCO)CC1
inactive: growth inhibition [1] -9.81% | growth inhibition [2] -3.65% | viability increase [3] -2.23% | viability [4] 88.8% | viability [5] 93.7% | inhibition [6] 3.29% | RAM network inhibition [7] -1.69%

Cc1cc(Nc2ccc(C)c(C)c2)n2nc(C)nc2n1
inactive: growth inhibition [1] 6.21% | growth inhibition [2] 10.1% | viability increase [3] -4.63% | viability [4] 105% | viability [5] 96.9% | inhibition [6] 0.77% | RAM network inhibition [7] 3.69%
